bIAP activator: intestinal alkaline phosphatase (bovine) activation | purified bovine IAP, CDP-star luminescence, 30 min; hits give high values; fold of DMSO-control signal, blank-subtracted | activation factor at 20 µM | 200,000 compounds, 0.17% hits | AID 1016;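 active means activation factor of 2 or more at 20 µM, a signal rise over negative controls twice the positive control's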
hIAP block: human IAP inhibition | purified IAP, CDP-Star luminescence, 30 min | inhibition, % at 10 µM | 330,000 compounds, 0.12% hits | AID 2544;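 active means inhibition reaching a set limit with compound at 10 µM in the primary screen, cut at about 35% in these data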
Target sequence (P09923 whole entry, looked up): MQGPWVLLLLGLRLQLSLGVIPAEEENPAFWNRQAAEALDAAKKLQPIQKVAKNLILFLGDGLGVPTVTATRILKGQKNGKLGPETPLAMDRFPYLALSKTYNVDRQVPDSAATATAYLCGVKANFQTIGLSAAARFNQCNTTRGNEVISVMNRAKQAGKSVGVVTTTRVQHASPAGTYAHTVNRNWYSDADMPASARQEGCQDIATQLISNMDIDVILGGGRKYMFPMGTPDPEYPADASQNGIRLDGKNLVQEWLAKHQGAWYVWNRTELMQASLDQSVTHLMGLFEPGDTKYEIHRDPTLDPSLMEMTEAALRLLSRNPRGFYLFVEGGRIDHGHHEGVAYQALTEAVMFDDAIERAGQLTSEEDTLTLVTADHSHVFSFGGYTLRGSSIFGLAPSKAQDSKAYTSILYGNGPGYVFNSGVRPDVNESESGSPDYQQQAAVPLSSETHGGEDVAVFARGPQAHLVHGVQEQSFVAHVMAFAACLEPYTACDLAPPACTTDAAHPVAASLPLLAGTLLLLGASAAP
mIAP block: mouse IAP inhibition; purified mouse IAP, CDP-Star luminescence, 30 min; 330,000 compounds, 0.2% hits; inhibition, % at 10 µM;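 active means inhibition of at least 40% at 10 µM in the primary screen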
mIAP activ: increases mouse intestinal alkaline phosphatase activity. activation factor at 10 µM. muIAP, CDP-Star luminescence, 30 min; hits give high values; 1 = vehicle-only enzyme signal, 0 = enzyme-free wells. 330,000 compounds, 0.24% hits;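 active means activation factor of at least 2 at 20 µM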
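Assay system: mouse IAP enzyme / Compound: DMSO-dissolved test compounds / Timing: 30 min, room temperature / Measured by: luminescence from enzymatic CDP-Star hydrolysis / Control set: DMSO-only wells, enzyme-free buffer wells as negative control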
hIAP act: increases human intestinal alkaline phosphatase activity; P09923; purified human IAP, CDP-Star luminescence, 30 min; hits give high values; 1 = vehicle-only enzyme, 0 = enzyme-free background; activation factor at 10 µM; 330,000 compounds, 0.16% hits;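 active means activation factor of the enzyme at least 2-fold when tested at 20 µM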
bIAP inh: intestinal alkaline phosphatase (bovine) inhibition; inhibition, % at 20 µM; 190,000 tested, under 10 active; purified bovine IAP, CDP-star luminescence, 30 min;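 active means over 50% inhibition of intestinal alkaline phosphatase at 20 µM in the single-dose screen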
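Incubation: 30 min reaction at room temperature / Material: purified bovine intestinal alkaline phosphatase (IAP) enzyme / Input: enzyme at 1/65,000,000 dilution / Dosing: 20 µM single dose / Signal: CDP-star luminescence signal / Reagent: CDP-star chemiluminescent phosphatase substrate, 30 µM final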
mIAP inh conf: mouse IAP inhibition confirmation. 11,000 compounds, 4.7% hits. purified mouse IAP, CDP-Star luminescence, 30 min. inhibition, % at 10 µM. AID 434971. shares compounds with mIAP block;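 active means inhibition of at least 40% at 10 µM in either of the two replicates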
Each line names hits and unclear results; the compound was inactive in the other large screens (follow-up assays come after a bar, where shown); ! = not confirmed by another sample. This is a sample that favours compounds with a hit; in the whole collection about 0.77% have one here.

O=C(O)CNS(=O)(=O)c1ccc2c3c(cccc13)C(=O)N2	mIAP block 48 (no result: bIAP activator, bIAP inh) | mIAP inh conf 49
COc1ccc(N=C2SC(C(N)=O)CC(=O)N2CCc2ccc(OC)c(OC)c2)cc1 (centres undefined)	mIAP block 44 | mIAP inh conf 50
O=C(N/N=C/c1ccccc1Br)c1cccc(S(=O)(=O)N2CCOCC2)c1	none (no result: bIAP activator, bIAP inh)
COC(=O)C1=C(C(=O)OC)[N+]2=C3N(C(=O)NC2(C)C)[C@H](CO)C[C@@]32c3ccccc3N(Cc3ccccc3)[C@@H]12	none (no result: bIAP activator, bIAP inh)
Cc1n[nH]c(C)c1S(=O)(=O)N1CCN(S(=O)(=O)c2ccccc2C#N)CC1	none (no result: bIAP activator, bIAP inh)
COC(=O)c1cc(O)cc(OC)c1Oc1cc(C)cc(O)c1C(=O)O	mIAP block 53 (no result: bIAP activator, bIAP inh) | mIAP inh conf 67
Cc1cc(C)n(-c2nc(NCCN(C)C)c3c4c(sc3n2)COC(C)(C)C4)n1	none (no result: bIAP activator, bIAP inh)
CCN(CC)CCNC(=O)c1ccc(NC(=O)Nc2cccc3ccccc23)cc1	mIAP activ 3.1 (no result: bIAP activator, bIAP inh) | mIAP inh conf inactive
C=Cc1ccc(C2=CC(=O)C[C@H](c3ccc(OC)cc3)C2)cc1	none (no result: bIAP activator, bIAP inh)
S=c1[nH]nc(-c2cccnc2)n1/N=C/C=C/c1ccco1	mIAP block 47 | mIAP inh conf 60
CCOC(=O)c1cnc(-n2nc(C)cc2C)nc1NNc1nc(-c2ccccc2)cc(-c2ccccc2)n1	none
O=C1c2cc(O)c(O)cc2S(=O)(=O)C1c1ccccc1 (centres undefined)	mIAP block 51 (no result: bIAP activator, bIAP inh) | mIAP inh conf 62
O=C(CNS(=O)(=O)c1ccc([N+](=O)[O-])cc1)N/N=C/c1ccc(O)cc1O	mIAP block 40 (no result: bIAP activator, bIAP inh) | mIAP inh conf 42
CCCn1ncc(CN2CCC(C(=O)Nc3cccc(-c4cccc(F)c4)c3)CC2)c1C	mIAP activ 5.3 (no result: bIAP activator, bIAP inh) | mIAP inh conf inactive
O=C(NCc1ccccc1)C(=O)Nc1nc(-c2ccccc2)cs1	none (no result: bIAP activator, bIAP inh)
CCCCNC(=O)C(C1CCCCC1)N(CCN(C)C)C(=O)CCCN1C(=O)NC(c2ccc(-c3ccccc3)cc2)C(C(=O)OCc2ccccc2)=C1C (centres undefined)	mIAP activ 2.7 (no result: bIAP activator, hIAP block, hIAP act, bIAP inh) | mIAP inh conf inactive
COc1ccc(-n2c(=O)c3ccccc3n(CC(=O)NCc3ccco3)c2=O)cc1	none
C#CCOCCOCCOCCNc1nc(N2CCN(C(=O)CCCCCCCCCCNC(=O)Cn3cc(C[C@@H](C)O)nn3)CC2)nc(N2CCN(C(=O)CCCCCCCCCCNC(=O)[C@H](CCCCN)n3cc(C[C@@H](C)CC)nn3)CC2)n1	mIAP activ 2.7 (no result: bIAP activator, bIAP inh) | mIAP inh conf inactive
CN(c1cccc(NC(=O)Nc2cccc(Cl)c2)c1)S(C)(=O)=O	mIAP activ 3.7 | mIAP inh conf inactive
Cn1cnnc1SCC(=O)Nc1ncc([N+](=O)[O-])s1	mIAP block 41 (no result: bIAP activator, bIAP inh) | mIAP inh conf 51
Fc1ccc2[nH]c3c(NCc4ccccc4)ncnc3c2c1	mIAP activ 2.7 (no result: bIAP activator, bIAP inh) | mIAP inh conf inactive
Cc1ccc(S(=O)(=O)/N=C2/NC(=O)/C(=C\c3ccco3)S2)cc1	mIAP block 40 | mIAP inh conf 43
Cc1ccc(N/C(N)=N/c2nc(C)cc(N3CCCCC3)n2)c(C)c1	bIAP activator 8.4, mIAP activ 3.7, hIAP act 3.1 | mIAP inh conf inactive
O=C(N/N=C/c1ccc[nH]1)c1ccc2c(c1)OCO2	mIAP block 50 | mIAP inh conf 64
COc1ccc(-c2cc(C(F)(F)F)nc(SCC(=O)N(C)Cc3cn(C)nc3C)n2)cc1OC	none
O=S(=O)(Cc1ccc(Cl)cc1)N1CCN(c2ncccn2)CC1	none (no result: bIAP activator, bIAP inh)
Cc1cc(Cl)ccc1NC(=S)NCCC(c1ccccc1)c1ccccc1	mIAP activ 3.7 | mIAP inh conf inactive
COc1cc(C(=O)NCCC(c2ccccc2)c2ccccc2)cc(OC)c1OC	none (no result: bIAP activator, bIAP inh)
C#CCOCCOCCOCCNc1nc(N2CCN(C(=O)CCCCCCCCCCNC(=O)[C@H]([C@@H](C)CC)n3cc(CCCCCN)nn3)CC2)nc(N2CCN(C(=O)CCCCCCCCCCNC(=O)[C@@H]([C@H](C)O)n3cc(C)nn3)CC2)n1	mIAP activ 2.1 (no result: bIAP activator, bIAP inh) | mIAP inh conf inactive
CCn1nc(NS(=O)(=O)c2ccccc2)c2cc3cc(C)ccc3nc21	none (no result: bIAP activator, bIAP inh)
O=C(N/N=C/c1ccc(O)c(O)c1)N/N=C/c1ccc(O)c(O)c1	mIAP block 49 (no result: bIAP activator, bIAP inh) | mIAP inh conf 72
O=C(O)COc1ccc(/C=C/c2nc(-c3ccccc3O)n[nH]2)cc1	mIAP block 52 (no result: bIAP activator, bIAP inh) | mIAP inh conf 62
CCCCc1ccc(NC(=O)CSc2nnc(CNC(=O)c3ccco3)o2)cc1	none (no result: bIAP activator, bIAP inh)
O=C(c1c(O)cc(O)cc1O)C1c2c(cc(O)c3c2O[C@H](c2ccc(O)cc2)[C@@H](O)C3)OC1c1ccc(O)cc1 (some centres undefined)	mIAP block 58 (no result: bIAP activator, bIAP inh) | mIAP inh conf 47
Cc1cc(C)n(CC(=O)NNC(=O)C2CC(=O)N(Cc3ccccc3Cl)C2)n1 (centres undefined)	none (no result: bIAP activator, bIAP inh)
Cn1nc(OC(=O)Nc2cccc(Cl)c2)cc1C(F)(F)F	mIAP activ 3.4 | mIAP inh conf inactive
C/C=C/C(=O)Nc1cccc(C2=NOC3(C2)C[C@@H](C(N)=O)N(C(=O)C(c2ccccc2)c2ccccc2)C3)c1 (some centres undefined)	none (no result: bIAP activator, bIAP inh)
Cc1c(-n2c(SCC(=O)C(C)(C)C)nc3ccccc3c2=O)c(=O)n(-c2ccccc2)n1C	none
CN(Cc1nccn1C)C(=O)CCc1nnc(CCC2CCCCC2)o1	none
Cc1cc(NC(=O)CN2C(=O)NC(C)(c3ccc(Cl)cc3Cl)C2=O)no1 (centres undefined)	none (no result: bIAP activator, bIAP inh)
CC(=O)N1N=C(c2ccccc2)CC1c1cccs1 (centres undefined)	none (no result: bIAP activator, bIAP inh)
CC(=O)Nc1ccc(NC(=O)CSc2nnc(NC(=O)c3ccc(Br)o3)s2)cc1	none (no result: bIAP activator, bIAP inh)
O=C(c1ccc(Cl)cc1)N1N=CCC1(O)c1ccc(Cl)cc1 (centres undefined)	none (no result: bIAP activator, bIAP inh)
Cc1cc(C)c(S(=O)(=O)Nc2ccc(O)c(Sc3ncn[nH]3)c2)cc1C	mIAP block 79 (no result: bIAP activator, bIAP inh) | mIAP inh conf 86
O=[N+]([O-])c1ccc(-c2nc(-c3cccs3)c(-c3cccs3)[nH]2)cc1	none
Cc1nonc1C(=O)N/N=C/c1ccc(O)c(O)c1	mIAP block 42 | mIAP inh conf 41
Cc1cc(/C=C2\SC(=S)NC2=O)c(C)[nH]1	mIAP block 70 | mIAP inh conf 87
COc1cc(NC(=O)CN(c2ccc(C)cc2)S(=O)(=O)c2c(C)noc2C)cc(OC)c1	none (no result: bIAP activator, bIAP inh)
CC(C)(C)c1ccc(OC(=O)c2cccnc2)cc1	none
O=C(Nc1ccc(Cl)cc1)Nc1cc(S(=O)(=O)N2CCOCC2)ccc1N1CCCC1	mIAP activ 2.9 | mIAP inh conf inactive
CCOc1ccc(CCNC(=O)c2cc(-c3ccccc3)c(N3CCOCC3)s2)cc1	mIAP activ 3.2 (no result: bIAP activator, bIAP inh) | mIAP inh conf inactive
CCn1c(C(O)c2cc(OC)c(OC)c(OC)c2)nc2ccccc21 (centres undefined)	none (no result: bIAP activator, bIAP inh)
C=Cc1c(C)c2cc3[nH]c(cc4nc(cc5nc(cc1[nH]2)C(C)=C5CCC(=O)O)C(CCC(=O)O)=C4C)c(C)c3C=C	mIAP block 42! (no result: bIAP activator, bIAP inh) | mIAP inh conf 42
Cc1ccc(NC(=O)CCC(=O)c2ccc(F)cc2)cc1Cl	none
COc1ccc(OCC(=O)NC(=O)c2ccccc2OC)c([N+](=O)[O-])c1	none (no result: bIAP activator, bIAP inh)
CC(C)c1c(C(=O)N/N=C/c2ccc3c(c2)OCO3)nnn1-c1nonc1N	none (no result: bIAP activator, bIAP inh)
Cc1nc(NC(=O)c2ccccc2)sc1-c1csc(NCc2ccco2)n1	mIAP block 44 | mIAP inh conf 56
